Assays:
Histamine H1 receptor = Histamine H1 receptor (Cavia porcellus, UniProt P31389); assay: Displacement of [3H]mepyramine from histamine H1 receptor in guinea pig cerebellum membranes; type: cell membranes, Membrane
Procedure, shortened: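 Guinea pig cerebellum membranes (160 µg/mL) incubated with 0.7 nM [3H]-mepyramine at 30 °C for 30 min, 0.5 mL final volume, ended by filtration. Nonspecific binding with 10 µM promethazine. At least six concentrations in duplicate; IC50 by nonlinear regression. Compound stocks 10^-2 M in DMSO, diluted in 50% DMSO.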

[1] = target: T1, Adrenergic receptor alpha-1 (Rattus norvegicus, UniProt P15823+P23944+P43140); assay: Displacement of [3H]prazosin from adrenergic alpha-1 receptor in rat brain membranes; type: cell membranes
T1 sequence (P15823 whole entry): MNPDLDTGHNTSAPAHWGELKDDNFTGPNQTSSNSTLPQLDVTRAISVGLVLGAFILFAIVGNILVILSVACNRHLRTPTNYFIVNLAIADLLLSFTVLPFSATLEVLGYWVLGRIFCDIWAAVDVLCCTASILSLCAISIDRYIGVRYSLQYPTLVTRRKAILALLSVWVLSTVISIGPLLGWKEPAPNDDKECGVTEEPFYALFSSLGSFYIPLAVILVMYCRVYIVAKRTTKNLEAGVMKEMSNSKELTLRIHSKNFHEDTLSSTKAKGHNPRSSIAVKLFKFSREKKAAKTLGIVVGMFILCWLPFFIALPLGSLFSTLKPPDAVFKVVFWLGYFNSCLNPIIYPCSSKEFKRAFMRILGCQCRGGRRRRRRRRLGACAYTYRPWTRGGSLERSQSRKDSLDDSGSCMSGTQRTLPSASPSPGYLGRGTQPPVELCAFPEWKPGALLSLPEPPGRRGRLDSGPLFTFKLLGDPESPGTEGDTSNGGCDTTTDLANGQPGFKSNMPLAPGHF
T1 sequence (P23944 whole entry): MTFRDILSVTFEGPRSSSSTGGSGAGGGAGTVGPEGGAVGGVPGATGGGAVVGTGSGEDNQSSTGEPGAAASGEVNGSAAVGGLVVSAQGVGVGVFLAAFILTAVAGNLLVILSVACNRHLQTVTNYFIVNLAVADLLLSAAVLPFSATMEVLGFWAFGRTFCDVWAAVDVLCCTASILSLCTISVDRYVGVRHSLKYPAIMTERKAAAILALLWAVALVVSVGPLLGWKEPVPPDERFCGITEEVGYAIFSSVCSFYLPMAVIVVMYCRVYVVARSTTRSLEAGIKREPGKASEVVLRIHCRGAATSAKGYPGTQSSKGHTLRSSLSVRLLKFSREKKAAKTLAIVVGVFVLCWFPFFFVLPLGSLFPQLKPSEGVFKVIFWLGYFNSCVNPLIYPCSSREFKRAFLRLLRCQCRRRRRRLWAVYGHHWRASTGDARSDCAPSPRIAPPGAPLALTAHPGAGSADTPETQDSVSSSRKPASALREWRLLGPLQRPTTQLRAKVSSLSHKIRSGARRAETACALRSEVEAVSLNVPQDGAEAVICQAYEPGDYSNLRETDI
T1 sequence (P43140 whole entry): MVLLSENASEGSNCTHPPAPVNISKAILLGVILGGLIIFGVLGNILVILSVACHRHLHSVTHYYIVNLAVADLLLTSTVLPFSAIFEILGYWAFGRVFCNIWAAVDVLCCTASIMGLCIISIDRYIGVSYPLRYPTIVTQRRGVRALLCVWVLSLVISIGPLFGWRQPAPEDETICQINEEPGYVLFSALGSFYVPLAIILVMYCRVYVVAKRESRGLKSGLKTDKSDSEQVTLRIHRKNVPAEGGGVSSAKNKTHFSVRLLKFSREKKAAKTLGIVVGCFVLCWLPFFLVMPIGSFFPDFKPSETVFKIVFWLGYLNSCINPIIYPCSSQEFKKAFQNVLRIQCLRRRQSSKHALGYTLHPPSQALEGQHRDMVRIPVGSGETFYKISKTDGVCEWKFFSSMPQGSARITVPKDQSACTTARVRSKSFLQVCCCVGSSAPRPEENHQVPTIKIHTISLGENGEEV
Procedure, shortened: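 Rat brain membranes (340 µg protein/mL) with 0.25 nM [3H]-prazosin in 50 mM Tris-HCl pH 7.7, room temperature, 60 min, filtration. Nonspecific binding with 100 µM prazosin. Several concentrations run in duplicate; IC50 by nonlinear regression.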

Rattus norvegicus [2] = assay: Inhibition of increase in histamine-induced cutaneous vascular permeability in orally dosed Wistar rat model after 4 hrs; type: functional; conditions: po
Procedure, shortened: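 Fasted male rats (150-175 g; n=5 per condition) dosed orally in 0.5% methylcellulose/0.1% Tween 80. At 4 h, under light ether, received four intradermal injections of 5 µg histamine, then 0.5% Evans Blue iv. Killed 1 h later. Papule area from maximum and minimum diameters (ellipse); inhibition of papule area; ED50 (mg/kg, po).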

Rattus norvegicus [3] = assay: Inhibition of increase in histamine-induced cutaneous vascular permeability in orally dosed Wistar rat model after 8 hrs; type: functional; conditions: po
Procedure, shortened: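 Male Wistar rats (150-175 g), fasted, dosed orally in 0.5% methylcellulose/0.1% Tween 80 (10 mL/kg), n=5. At 1 or 8 h after dosing, four intradermal injections of 5 µg histamine were given, plus iv 0.5% Evans Blue. Papule area (ellipse) measured 1 h later. ED50 in mg/kg po.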

Sequence of Histamine H1 receptor (P31389 whole entry): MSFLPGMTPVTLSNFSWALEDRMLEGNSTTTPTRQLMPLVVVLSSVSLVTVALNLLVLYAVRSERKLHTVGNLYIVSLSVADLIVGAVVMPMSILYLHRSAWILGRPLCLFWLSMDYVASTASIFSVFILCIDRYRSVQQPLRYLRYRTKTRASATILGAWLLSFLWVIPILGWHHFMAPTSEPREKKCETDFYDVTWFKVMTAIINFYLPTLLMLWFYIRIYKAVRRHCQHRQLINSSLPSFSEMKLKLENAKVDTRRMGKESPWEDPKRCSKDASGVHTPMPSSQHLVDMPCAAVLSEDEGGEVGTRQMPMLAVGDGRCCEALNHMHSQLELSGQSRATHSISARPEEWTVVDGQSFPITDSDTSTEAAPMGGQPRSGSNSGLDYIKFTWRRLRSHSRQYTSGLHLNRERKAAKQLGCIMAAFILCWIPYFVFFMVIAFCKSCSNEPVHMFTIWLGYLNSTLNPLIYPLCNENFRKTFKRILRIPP

SMILES	IC50 (Histamine H1 receptor)	IC50 [1]	ED50 (Rattus norvegicus [2])	ED50 (Rattus norvegicus [3])
O=C(O)c1ccccc1OCCN1CCC(c2cn(Cc3cccs3)c3ccccc23)CC1	0.098 µM (antagonist)	3.7 µM		
O=C(O)c1ccccc1OCCN1CCC(c2cn(CCC3COCCO3)c3ccccc23)CC1 (configuration not stated)	0.39 µM (antagonist)	6.2 µM	3 mg/kg	
CCOCCn1cc(C2CCN(CCOc3cc(OC)ccc3C(=O)O)CC2)c2ccccc21	0.034 µM (antagonist)		0.17 mg/kg	
CCOCCn1cc(C2CCN(Cc3cccc(C(=O)O)c3)CC2)c2cc(OC)ccc21	0.5 µM (antagonist)	> 10 µM	> 3 mg/kg	
CCOCCn1cc(C2CCN(CCOc3ccccc3C(=O)O)CC2)c2ccc(F)cc21	0.076 µM (antagonist)	10 µM		
CCOCCn1cc(C2CCN(Cc3cc(C(=O)O)ccc3Br)CC2)c2ccccc21	0.345 µM (antagonist)	> 10 µM	3 mg/kg	
CCOCCn1cc(C2CCN(CCOc3ccsc3C(=O)O)CC2)c2ccccc21	0.1 µM (antagonist)	< 10 µM		
CCOCCn1cc(C2CCN(CCOc3ccccc3C(=O)O)CC2)c2ccc(C(F)(F)F)cc21	> 0.5 µM	6.9 µM		
CCOCCn1cc(C2CCN(Cc3cccc(C(=O)O)c3)CC2)c2ccccc21	0.218 µM (antagonist)		0.011 mg/kg	
O=C(O)c1cccc(CN2CCC(c3cn(Cc4ccc(Cl)s4)c4ccccc34)CC2)c1	0.103 µM (antagonist)		> 3 mg/kg	
CCOCCn1cc(C2CCN(Cc3ccc(OC)c(C(=O)O)c3)CC2)c2ccccc21			0.02 mg/kg	
C=CCn1cc(C2CCN(CCOc3ccccc3C(=O)O)CC2)c2ccccc21		> 10 µM	3 mg/kg	
O=C(O)c1ccccc1OCCN1CCC(c2cn(CCc3ccccn3)c3ccccc23)CC1	0.57 µM (antagonist)	> 10 µM		
CCOCCn1cc(C2CCN(Cc3ccccc3C(=O)O)CC2)c2ccccc21	0.33 µM (antagonist)	> 10 µM	3 mg/kg	
CCOCCn1cc(C2CCN(CCOc3ccccc3C(=O)O)CC2)c2cccc(Br)c21	0.08 µM (antagonist)	10 µM	> 3 mg/kg	
CCOCCn1cc(C2CCN(Cc3ccccc3OCC(=O)O)CC2)c2ccccc21	0.196 µM (antagonist)	> 10 µM	> 3 mg/kg	
COCCn1cc(C2CCN(Cc3cccc(C(=O)O)c3)CC2)c2ccc(F)cc21	0.15 µM (antagonist)	> 10 µM	1 mg/kg	
CCOCCn1cc(C2CCN(Cc3cccc(OCC(=O)O)c3)CC2)c2ccccc21	0.13 µM (antagonist)	> 10 µM	3 mg/kg	

SMILES	IC50 (Histamine H1 receptor)	IC50 [1]	ED50 (Rattus norvegicus [2])	ED50 (Rattus norvegicus [3])
O=C(O)c1cccc(CN2CCC(c3cn(Cc4ccco4)c4ccccc34)CC2)c1	0.087 µM (antagonist)	> 10 µM	1 mg/kg	
CCOCCn1cc(C2CCN(CCOc3c(Br)cc(Br)cc3C(=O)O)CC2)c2ccccc21	0.225 µM (antagonist)	6.9 µM		
COCCn1cc(C2CCN(CCOc3ccccc3C(=O)O)CC2)c2ccccc21		> 10 µM	1.1 mg/kg	
O=C(O)c1ccccc1OCCN1CCC(c2cn(Cc3ccco3)c3ccccc23)CC1		> 10 µM	3 mg/kg	
CCOCCn1cc(C2CCN(CCOc3cccc(F)c3C(=O)O)CC2)c2ccccc21	0.5 µM (antagonist)	10 µM		
O=C(O)c1cccc(CN2CCC(c3cn(Cc4cccs4)c4ccccc34)CC2)c1		> 10 µM	3 mg/kg	
CCOCCn1cc(C2CCN(CCOc3ccccc3C(=O)O)CC2)c2cc(F)ccc21	0.1 µM (antagonist)	10 µM		
CCOCCn1cc(C2CCN(CCOc3ccc(C(=O)O)cc3)CC2)c2ccccc21		3 µM		
CCOCCn1cc(C2CCN(CCOc3ccc(C(C)=O)cc3C(=O)O)CC2)c2ccccc21	0.219 µM (antagonist)	> 10 µM		
O=C(O)c1ccccc1OCCN1CCC(c2cn(Cc3ccco3)c3cc(F)ccc23)CC1	0.037 µM (antagonist)	> 10 µM	0.32 mg/kg	2.2 mg/kg (antagonist)
O=C(O)c1ccccc1OCCN1CCC(c2cn(Cc3ccc(Cl)s3)c3ccccc23)CC1			3 mg/kg	
O=C(O)c1ccccc1OCCN1CCC(c2cn(Cc3ccc(Cl)s3)c3cc(F)ccc23)CC1	0.028 µM (antagonist)	> 10 µM	1 mg/kg	
CCOCCn1cc(C2CCN(CCOc3cccc(C(=O)O)c3)CC2)c2ccccc21		2 µM		
CCOCCn1cc(C2CCN(Cc3ccc(OCC(=O)O)cc3)CC2)c2ccccc21	0.322 µM (antagonist)	> 10 µM	> 3 mg/kg	
CCOCCn1cc(C2CCN(CCOc3ccc(C)cc3C(=O)O)CC2)c2ccccc21	0.221 µM (antagonist)	8.6 µM		
O=C(O)c1ccccc1OCCN1CCC(c2cn(CC3CC3)c3cc(F)ccc23)CC1		> 10 µM	0.11 mg/kg	0.5 mg/kg (antagonist)
CCOCCn1cc(C2CCN(CCOc3ccccc3C(=O)O)CC2)c2cc(Br)ccc21	0.15 µM (antagonist)	3.6 µM		
CCOCCn1cc(C2CCN(CCOc3ccccc3C(=O)O)CC2)c2cccc(C)c21	0.5 µM (antagonist)	7.6 µM		
